Source: ChEMBL document CHEMBL1147364, “An antifungal bibenzyl from the New Zealand liverwort, Plagiochila stephensoniana. Bioactivity-directed isolation, synthesis, and analysis” (J Nat Prod, 1993)
Values after ≈ are worked out from the molar mass of the structure shown. Active and inactive are the calls of the source. The rule behind the calls is not given here.

Legend:
Amorphotheca resinae [1] = assay: Antifungal activity against Cladosporium resinae 10100 at 100 units/disk by disk diffusion assay; assay type: functional, organism-based
Summary of the method: (§1)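 Sample solution dried onto 6-mm filter-paper disks, which are laid on seeded agar Petri dishes and incubated.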

[2] = test system: Trichophyton mentagrophytes; assay: Antifungal activity against Trichophyton mentagrophytes 10100 at 100 units/disk by disk diffusion assay; assay type: functional, organism-based; summary of the method: as §1
Candida albicans [3] = assay: Antifungal activity against Candida albicans 10261 by tube assay method; assay type: functional
Summary of the method: (§2)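 MIC by standard tube dilution assay. Minimum fungicidal concentration is also reported in µg/ml.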

[4] = test system: Trichophyton mentagrophytes; assay: Antifungal activity against Trichophyton mentagrophytes 10100 by tube assay method; assay type: functional; summary of the method: as §2
[5] = Cytotoxicity against african green monkey BSC cells at 60 ug/mL after 24 hrs; assay type: cell-based; details: chlorocebus aethiops
Summary of the method: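 Sample on 6-mm filter paper disks placed directly on BSC-1 monkey kidney cells, incubated 24 h, examined by inverted microscope. Cytotoxic zone scored as +, ++, +++ or whole well.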

Amorphotheca resinae [6] = assay: Antifungal activity against Cladosporium resinae 10100 at 300 ug/disk by disk diffusion assay; assay type: functional, organism-based
Summary of the method: (§3)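 Sample solution dried onto 6-mm filter paper disks at the stated loading. Disks placed on agar plates seeded with the test organism, then incubated. Read-out is the width of the inhibition zone around the disk, in mm.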

Escherichia coli [7] = assay: Antibacterial activity against Escherichia coli at 60 ug/disk by disk diffusion assay; assay type: functional, organism-based; summary of the method: as §3
Amorphotheca resinae [8] = assay: Antifungal activity against Cladosporium resinae 10100 at 60 ug/disk by disk diffusion assay; assay type: functional; details: for zone of inhibition at 60 µg/disc: read-out: IZ; summary of the method: as §3
Bacillus subtilis [9] = assay: Antibacterial activity against Bacillus subtilis at 60 ug/disk by disk diffusion assay; assay type: functional; details: for zone of inhibition at 60 µg/disc: read-out: IZ; summary of the method: as §3
Bacillus subtilis [10] = assay: Antibacterial activity against Bacillus subtilis at 300 ug/disk by disk diffusion assay; assay type: functional; details: for zone of inhibition at 300 µg/disc: read-out: IZ; summary of the method: as §3
Candida albicans [11] = assay: Antifungal activity against Candida albicans 10261 at 60 ug/disk by disk diffusion assay; assay type: functional; details: for zone of inhibition at 60 µg/disc: read-out: IZ; summary of the method: as §3
Candida albicans [12] = assay: Antifungal activity against Candida albicans 10261 at 300 ug/disk by disk diffusion assay; assay type: functional; details: for zone of inhibition at 300 µg/disc: read-out: IZ; summary of the method: as §3
[13] = test system: Trichophyton mentagrophytes; assay: Antifungal activity against Trichophyton mentagrophytes 10100 at 60 ug/disk by disk diffusion assay; assay type: functional; details: for zone of inhibition at 60 µg/disc: read-out: IZ; summary of the method: as §3
[14] = test system: Trichophyton mentagrophytes; assay: Antifungal activity against Trichophyton mentagrophytes 10100 at 300 ug/disk by disk diffusion assay; assay type: functional; details: for zone of inhibition at 300 µg/disc: read-out: IZ; summary of the method: as §3
Bacillus subtilis [15] = assay: Antibacterial activity against Bacillus subtilis at 30 ug/disk by disk diffusion assay; assay type: functional; details: read-out: IZ; summary of the method: as §3
Human alphaherpesvirus 1 = assay: Antiviral activity against Herpes simplex virus type 1 ATCC VR 733 infected in african green monkey BSC cells assessed as inhibition of virus-induced cytopathic effect; assay type: functional, organism-based
Summary of the method: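 Sample dried onto 6-mm filter paper disks placed directly on BSC-1 (African green monkey kidney) cell monolayers, which were infected with HSV type 1 (ATCC VR 733). After 24 h incubation, examined by inverted microscope. Zone of viral and/or cytotoxic inhibition around the disk recorded.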

Poliovirus 1 = assay: Antiviral activity against Poliovirus type 1 infected in african green monkey BSC cells assessed as inhibition of virus-induced cytopathic effect; assay type: functional, organism-based
Summary of the method: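 Sample is dried onto 6-mm filter-paper disks and placed directly on BSC-1 (African green monkey kidney) cell monolayers. Cells are infected with Polio Type I (Pfizer vaccine strain) and incubated 24 h. Wells are examined by inverted microscope for a zone of viral and/or cytotoxic inhibition around the disk. Cytotoxicity is scored as zone size (+, ++, +++, whole well).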

P388 = assay: Cytotoxicity against mouse P388 cells after 72 hrs by MTT assay; assay type: functional, cell-based; details: P388, 72 h
Summary of the method: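 P-388 murine leukemia cells incubated 72 h with a 2-fold dilution series of sample. Growth read by MTT tetrazolium staining absorbance. IC50 (µg/ml) is the concentration reducing growth to 50% of a solvent control.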

Gloeophyllum trabeum = assay: Antifungal activity against Gloeophyllum trabeum; assay type: functional, organism-based
Postia placenta = assay: Antifungal activity against Poria placenta; assay type: functional, organism-based; details: Rhodonia placenta
Bacillus subtilis [16] = assay: Antibacterial activity against Bacillus subtilis at 2.4 ug/disk by disk diffusion assay; assay type: functional, organism-based; summary of the method: as §3
Bacillus subtilis [17] = assay: Antibacterial activity against Bacillus subtilis at 12 ug/disk by disk diffusion assay; assay type: functional; details: read-out: IZ; summary of the method: as §3
Candida albicans [18] = assay: Antifungal activity against Candida albicans 10261 at 2.4 ug/disk by disk diffusion assay; assay type: functional, organism-based; summary of the method: as §3
Candida albicans [19] = assay: Antifungal activity against Candida albicans 10261 at 12 ug/disk by disk diffusion assay; assay type: functional; details: for zone of inhibition at 12 µg/disc: read-out: IZ; summary of the method: as §3
[20] = test system: Trichophyton mentagrophytes; assay: Antifungal activity against Trichophyton mentagrophytes 10100 at 2.4 ug/disk by disk diffusion assay; assay type: functional; details: for zone of inhibition at 2.4 µg/disc: read-out: IZ; summary of the method: as §3
[21] = test system: Trichophyton mentagrophytes; assay: Antifungal activity against Trichophyton mentagrophytes 10100 at 12 ug/disk by disk diffusion assay; assay type: functional; details: read-out: IZ; summary of the method: as §3
Pseudomonas aeruginosa = assay: […] aeruginosa at 60 ug/disk by disk diffusion assay; assay type: functional, organism-based; summary of the method: as §3
Escherichia coli [22] = assay: Antibacterial activity against Escherichia coli at 10 ug/disk by disk diffusion assay; assay type: functional, organism-based; summary of the method: as §1

Compound | MFC (Candida albicans [3]) [µg/mL] | MIC (Candida albicans [3]) [µg/mL] | MFC [4] [µg/mL] | MIC [4] [µg/mL] | Activity [5] | Activity (Amorphotheca resinae [6]) | Activity (Escherichia coli [7]) | Activity (Amorphotheca resinae [8]) | Activity (Bacillus subtilis [9]) | Activity (Bacillus subtilis [10]) | Activity (Candida albicans [11]) | Activity (Candida albicans [12]) | Activity [13] | Activity [14] | zone of inhibition at 60 µg/disc [13] [mm] | IC50 (P388) [µg/mL] | also measured
NYSTATIN | 31.2 | 31.2 | 62.5 | 62.5 | – | – | – | – | – | – | – | – | – | – | – | – | inhibition zone (IZ) (Amorphotheca resinae [1]): 10 mm; inhibition zone (IZ) [2]: 8 mm
COc1cccc(/C=C/c2ccc(O[Si](C)(C)C(C)(C)C)cc2)c1 | – | – | – | – | Not Active | inactive | inactive | inactive | inactive | inactive | inactive | inactive | inactive | inactive | – | – | –
Cc1cccc(O)c1 [METACRESOL] | – | – | – | – | Not Active | – | inactive | inactive | inactive | inactive | inactive | inactive | – | inactive | 2 | – | –
O=C(N[C@H](CO)[C@H](O)c1ccc([N+](=O)[O-])cc1)C(Cl)Cl [CHLORAMPHENICOL] | – | – | – | – | – | – | – | – | – | – | – | – | – | – | – | – | zone of inhibition at 30 µg/disc (Bacillus subtilis [15]): 12 mm
COc1ccc(CCc2cccc(OC)c2)cc1 | – | – | – | – | Not Active | – | inactive | inactive | inactive | inactive | inactive | inactive | inactive | inactive | – | – | –
COc1cccc(CCc2ccc(O)cc2)c1 | 125 (≈ 548 µM) | 125 (≈ 548 µM) | 62.5 (≈ 274 µM) | 62.5 (≈ 274 µM) | – | – | inactive | – | – | – | – | – | – | – | 7 | > 25 | Activity (Human alphaherpesvirus 1): inactive; Activity (Poliovirus 1): inactive; IC50 (Gloeophyllum trabeum): 87 µg/mL (≈ 381 µM); IC50 (Postia placenta): 11 µg/mL (≈ 48.2 µM); zone of inhibition at 60 µg/disc (Amorphotheca resinae [8]): 2 mm; Activity (Bacillus subtilis [16]): inactive; zone of inhibition at 12 µg/disc (Bacillus subtilis [17]): 3 mm; zone of inhibition at 60 µg/disc (Bacillus subtilis [9]): 5 mm; zone of inhibition at 300 µg/disc (Bacillus subtilis [10]): 5 mm; Activity (Candida albicans [18]): inactive; zone of inhibition at 12 µg/disc (Candida albicans [19]): 2 mm; zone of inhibition at 60 µg/disc (Candida albicans [11]): 10 mm; zone of inhibition at 300 µg/disc (Candida albicans [12]): 10 mm; Activity [20]: inactive; zone of inhibition at 12 µg/disc [21]: 7 mm; zone of inhibition at 300 µg/disc [14]: 7 mm; Activity (Pseudomonas aeruginosa): inactive
C(=C\c1ccccc1)/c1ccccc1 | – | – | – | – | – | inactive | inactive | inactive | inactive | inactive | inactive | inactive | inactive | inactive | – | – | –
COc1cccc(/C=C/c2ccc(O)cc2)c1 [(E)-5-METHOXY-4'-STILBENOL] | 125 (≈ 552 µM) | 31.2 (≈ 138 µM) | 31.2 (≈ 138 µM) | 31.2 (≈ 138 µM) | – | – | inactive | – | – | – | – | – | – | – | 6 | 9.9 (≈ 43.8 µM) | zone of inhibition at 60 µg/disc (Amorphotheca resinae [8]): 2 mm; Activity (Bacillus subtilis [16]): inactive; zone of inhibition at 12 µg/disc (Bacillus subtilis [17]): 2 mm; zone of inhibition at 60 µg/disc (Bacillus subtilis [9]): 4 mm; zone of inhibition at 300 µg/disc (Bacillus subtilis [10]): 6 mm; Activity (Candida albicans [18]): inactive; Activity (Candida albicans [19]): inactive; zone of inhibition at 60 µg/disc (Candida albicans [11]): 2 mm; zone of inhibition at 300 µg/disc (Candida albicans [12]): 7 mm; zone of inhibition at 2.4 µg/disc [20]: 2 mm; zone of inhibition at 12 µg/disc [21]: 8 mm; zone of inhibition at 300 µg/disc [14]: 10 mm
COc1cccc(CCc2ccc(O[Si](C)(C)C(C)(C)C)cc2)c1 | > 1000 | > 1000 | > 1000 | > 1000 | Not Active | inactive | inactive | inactive | inactive | inactive | inactive | inactive | inactive | inactive | – | > 25 | –
GENTAMICIN | – | – | – | – | – | – | – | – | – | – | – | – | – | – | – | – | inhibition zone (IZ) (Escherichia coli [22]): 8 mm
CO[C@@]12[C@H](COC(N)=O)C3=C(C(=O)C(C)=C(N)C3=O)N1C[C@@H]1N[C@@H]12 [MITOMYCIN] | – | – | – | – | – | – | – | – | – | – | – | – | – | – | – | 0.02 (≈ 0.0598 µM) | –
COc1cccc(/C=C\c2ccc(O[Si](C)(C)C(C)(C)C)cc2)c1 | – | – | – | – | Not Active | inactive | inactive | inactive | inactive | inactive | inactive | inactive | inactive | inactive | – | – | –
COc1cccc(/C=C\c2ccc(O)cc2)c1 | 62.5 (≈ 276 µM) | 31.2 (≈ 138 µM) | 15.6 (≈ 69 µM) | 12.6 (≈ 55.8 µM) | – | – | – | – | – | – | – | – | – | – | 10 | 16.3 (≈ 72 µM) | zone of inhibition at 60 µg/disc (Amorphotheca resinae [8]): 3 mm; Activity (Bacillus subtilis [16]): inactive; zone of inhibition at 12 µg/disc (Bacillus subtilis [17]): 4 mm; zone of inhibition at 60 µg/disc (Bacillus subtilis [9]): 9 mm; zone of inhibition at 300 µg/disc (Bacillus subtilis [10]): 9 mm; Activity (Candida albicans [18]): inactive; zone of inhibition at 12 µg/disc (Candida albicans [19]): 2 mm; zone of inhibition at 60 µg/disc (Candida albicans [11]): 7 mm; zone of inhibition at 300 µg/disc (Candida albicans [12]): 7 mm; zone of inhibition at 2.4 µg/disc [20]: 5 mm; zone of inhibition at 12 µg/disc [21]: 7 mm; zone of inhibition at 300 µg/disc [14]: 10 mm
